Reference: ChEMBL document CHEMBL3272012, “5-(Tetradecyloxy)-2-furancarboxylic acid and related hypolipidemic fatty acid-like alkyloxyarylcarboxylic acids” (J Med Chem, 1977)
Blank lines part the entries; values can stand above or below the compound they belong to.

Experiments:
Rattus norvegicus [1] = assay: Increase in cholesterol level in Wistar rat liver at 422 umol/kg/day administered through diet for 4 days; assay type: ADME, organism-based; conditions: in vivo, po, 96 h
Rattus norvegicus [2] = assay: Hypolipidemic activity in Wistar rat assessed as reduction in plasma triglyceride level at 422 umol/kg/day administered through diet for 4 days; assay type: functional; conditions: 96 h
Rattus norvegicus [3] = assay: Increase in liver weight in Wistar rat at 422 umol/kg/day administered through diet for 4 days; assay type: ADME, organism-based; conditions: in vivo, po, 96 h
Rattus norvegicus [4] = assay: Hypolipidemic activity in Wistar rat assessed as reduction in plasma cholesterol level at 422 umol/kg/day administered through diet for 4 days; assay type: functional; conditions: 96 h
In short: (§1)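 Young male Wistar rats, 170-190 g initial weight, groups of six, given compound mixed thoroughly into Purina Lab Chow ad libitum for 4 or 10 days as stated. Daily dose calculated from food consumption and body weight. Bled by cardiac puncture at end of treatment; plasma cholesterol measured by automated procedure. Expressed as percent reduction versus simultaneous untreated control group; Student's t test.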

Rattus norvegicus [5] = assay: Hypolipidemic activity in Wistar rat assessed as reduction in plasma triglyceride level at 441 umol/kg/day administered through diet for 4 days; assay type: functional; conditions: 96 h
Rattus norvegicus [6] = assay: Increase in liver weight in Wistar rat at 441 umol/kg/day administered through diet for 4 days; assay type: ADME, organism-based; conditions: in vivo, po, 96 h
Rattus norvegicus [7] = assay: Hypolipidemic activity in Wistar rat assessed as reduction in plasma cholesterol level at 441 umol/kg/day administered through diet for 4 days; assay type: functional; conditions: 96 h; in short: as §1
Rattus norvegicus [8] = assay: Increase in cholesterol level in Wistar rat liver at 441 umol/kg/day administered through diet for 4 days; assay type: ADME, organism-based; conditions: in vivo, po, 96 h
Rattus norvegicus [9] = assay: Increase in liver weight in Wistar rat at 533 umol/kg/day administered through diet for 4 days; assay type: ADME, organism-based; conditions: in vivo, po, 96 h
Rattus norvegicus [10] = assay: Hypolipidemic activity in Wistar rat assessed as reduction in plasma triglyceride level at 533 umol/kg/day administered through diet for 4 days; assay type: functional; conditions: 96 h
Rattus norvegicus [11] = assay: Increase in cholesterol level in Wistar rat liver at 533 umol/kg/day administered through diet for 4 days; assay type: ADME, organism-based; conditions: in vivo, po, 96 h
Rattus norvegicus [12] = assay: Hypolipidemic activity in Wistar rat assessed as reduction in plasma cholesterol level at 533 umol/kg/day administered through diet for 4 days; assay type: functional; conditions: 96 h; in short: as §1
Rattus norvegicus [13] = assay: Increase in cholesterol level in Wistar rat liver at 319 umol/kg/day administered through diet for 4 days; assay type: ADME, organism-based; conditions: in vivo, po, 96 h
Rattus norvegicus [14] = assay: Hypolipidemic activity in Wistar rat assessed as reduction in plasma cholesterol level at 319 umol/kg/day administered through diet for 4 days; assay type: functional; conditions: 96 h
In short: (§2)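 Young male Wistar rats, 170-190 g at start, in groups of six, given compound mixed into Purina Lab Chow ad libitum for 4 or 10 days as stated. Daily dose was calculated from food consumption and body weight. Plasma was taken by cardiac puncture at the end and cholesterol measured by automated procedure. Results are % reduction versus a concurrent untreated control group, with Student's t test.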

Rattus norvegicus [15] = assay: Hypolipidemic activity in Wistar rat assessed as reduction in plasma triglyceride level at 319 umol/kg/day administered through diet for 4 days; assay type: functional; conditions: 96 h
In short: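 Young male Wistar rats, 170-190 g initial weight, six per group, fed drug mixed thoroughly into Purina Lab Chow ad libitum for the stated days; daily dose calculated from food consumption and body weight. Bled by cardiac puncture at end; plasma cholesterol and triglycerides by automated procedures, expressed as percent reduction versus simultaneous untreated controls; Student's t test.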

Rattus norvegicus [16] = assay: Increase in liver weight in Wistar rat at 319 umol/kg/day administered through diet for 4 days; assay type: ADME, organism-based; conditions: in vivo, po, 96 h
Rattus norvegicus [17] = assay: Increase in cholesterol level in Wistar rat liver at 351 umol/kg/day administered through diet for 4 days; assay type: ADME, organism-based; conditions: in vivo, po, 96 h
Rattus norvegicus [18] = assay: Hypolipidemic activity in Wistar rat assessed as reduction in plasma cholesterol level at 351 umol/kg/day administered through diet for 4 days; assay type: functional; conditions: 96 h; in short: as §2
Rattus norvegicus [19] = assay: Hypolipidemic activity in Wistar rat assessed as reduction in plasma triglyceride level at 351 umol/kg/day administered through diet for 4 days; assay type: functional; conditions: 96 h
In short: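 Young male Wistar rats, 170-190 g at start, six per group, given compound mixed into Purina Lab Chow, fed ad libitum for 4 or 10 days. Daily dose calculated from food consumption and body weight. Rats bled by cardiac puncture at end of treatment. Plasma triglycerides determined by automated procedure. Expressed as percent reduction versus a concurrent untreated control group, Student's t test.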

Rattus norvegicus [20] = assay: Increase in liver weight in Wistar rat at 351 umol/kg/day administered through diet for 4 days; assay type: ADME, organism-based; conditions: in vivo, po, 96 h
Rattus norvegicus [21] = assay: Increase in liver weight in Wistar rat at 437 umol/kg/day administered through diet for 4 days; assay type: ADME, organism-based; conditions: in vivo, po, 96 h
Rattus norvegicus [22] = assay: Increase in cholesterol level in Wistar rat liver at 437 umol/kg/day administered through diet for 4 days; assay type: ADME, organism-based; conditions: in vivo, po, 96 h
Rattus norvegicus [23] = assay: Hypolipidemic activity in Wistar rat assessed as reduction in plasma triglyceride level at 437 umol/kg/day administered through diet for 4 days; assay type: functional; conditions: 96 h
Rattus norvegicus [24] = assay: Hypolipidemic activity in Wistar rat assessed as reduction in plasma cholesterol level at 437 umol/kg/day administered through diet for 4 days; assay type: functional; conditions: 96 h; in short: as §1

- Activity (Rattus norvegicus [1]): 9%
- Activity (Rattus norvegicus [3]): 11%
Compound: CCCCCCCCCCCCCCCCOc1ccc(C(=O)OCC)cc1
- inhibition in vivo at 422 µmol/kg (Rattus norvegicus [2]): 29%
- inhibition in vivo at 422 µmol/kg (Rattus norvegicus [4]): 8%

- Activity (Rattus norvegicus [9]): 22%
- Activity (Rattus norvegicus [11]): 0%
Compound: CCCCCCCCCCCCOc1ccc(C(=O)O)o1
- inhibition in vivo at 533 µmol/kg (Rattus norvegicus [10]): 79%
- inhibition in vivo at 533 µmol/kg (Rattus norvegicus [12]): 38%

- Activity (Rattus norvegicus [17]): 11%
- Activity (Rattus norvegicus [20]): 0%
Compound: CCCCCCCC/C=C/CCCCCCCCOc1ccc(C(=O)O)o1
- inhibition in vivo at 351 µmol/kg (Rattus norvegicus [18]): 4%
- inhibition in vivo at 351 µmol/kg (Rattus norvegicus [19]): 26%

The remaining lines, values behind:

Compound: CCCCCCCCCCCCCCOc1ccc(C(=O)O)s1
- inhibition in vivo at 441 µmol/kg (Rattus norvegicus [5]): 83%
- Activity (Rattus norvegicus [6]): 4%
- inhibition in vivo at 441 µmol/kg (Rattus norvegicus [7]): 54%
- Activity (Rattus norvegicus [8]): 1%

Compound: CCCCCCCCCCCCCOc1ccc(C(=O)O)o1
- Activity (Rattus norvegicus [13]): 3%
- inhibition in vivo at 319 µmol/kg (Rattus norvegicus [14]): 31%
- inhibition in vivo at 319 µmol/kg (Rattus norvegicus [15]): 6%
- Activity (Rattus norvegicus [16]): 15%

Compound: CCCCCCCCCCCCCCCCOc1ccc(C(=O)O)o1
- Activity (Rattus norvegicus [21]): 4%
- Activity (Rattus norvegicus [22]): 5%
- inhibition in vivo at 437 µmol/kg (Rattus norvegicus [23]): 25%
- inhibition in vivo at 437 µmol/kg (Rattus norvegicus [24]): 24%
